pEC50: −log10 of the molar value. Values after ≈ are worked out from the molar mass of the structure shown.
Columns and labels:
[1] = tested on: HCV-Cre in Huh7.5.1LoxPGluc cells; test: HCV-Cre/LoxPGluc cell-based HCV infection qHTS assay; set-up: species or system Hepatitis C virus; details: primary screen, luciferase 48 h
In short: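 Huh7.5.1LoxPGluc cells carry a Cre-activated Gaussia luciferase and are kept in DMEM with 10% FBS at 37 °C and 5% CO2. Cells (750/well) were plated overnight, then given test compound and HCV-Cre at ~0.05 m.o.i. Five plates were run: DMSO plus 0.34, 1.7, 8.5 and 42 μM. Luciferase was read at 48 h. Responses were normalized to 10 μM cyclosporin A (100%) and DMSO (0%), and EC50 was fitted by nonlinear regression.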

[2] = Permeability; type: physicochemical
[3] = Aqueous solubility; type: physicochemical
[4] = Rat liver microsomal stability; type: in vitro ADME; details: for Microsomal t1/2: rat liver microsomes, 37°C, NADPH
[5] = tested on: HCV life cycle; type: cell-based, Hepatitis C virus; details: designated from HCVsc, HCVpp and HCV replicon inhibition (>50% = significant)
[6] = tested on: D1 dopamine receptor; details: ref AID: 504660; cited from earlier work
[7] = tested on: human M1 muscarinic receptor; details: ref AID: 624040; cited from earlier work
[8] = tested on: human tyrosyl-DNA phosphodiesterase 1; details: cited from earlier work; for inhibitory activity of human tyrosyl-DNA phosphodiesterase 1: ref AID 686978
[9] = tested on: HIV; details: ref AID:651610; cited from earlier work
[10] = tested on: respiratory syncytial virus (RSV); details: ref AID: 2410; cited from earlier work
[11] = tested on: ELG1-dependent DNA repair; details: PubChem / in-house qHTS cross-activity, AID not given; cited from earlier work
[12] = tested on: posterior segregation family member (pos-1) binding to mex-3-RNA; details: ref PubChem AID: 1964; cited from earlier work
[13] = tested on: miRNAs; details: D4 and its derivatives; ref AID: 2289; cited from earlier work
[14] = tested on: 5′UTR stem-loop driven prion protein mRNA translation in H4 neuroglioblastoma cells; details: D4 and its derivatives, ref AID: 1814; cited from earlier work
[15] = tested on: HCV-WT (wild-type HCVcc) in Huh7.5.1 cells; test: 2-part HCV-WT infection assay with HCV core immunofluorescence staining; type: cell-based, Hepatitis C virus; details: for higher potency at part-2 compared to part-1: HCV-WT 2-part infection assay
In short: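 Huh7.5.1 cells (3,000/well) were infected with wild-type J6/JFH1 HCVcc at 0.05 moi, with test compound added at infection in 1:3 serial dilutions from 30 μM (part 1). After 48 h, the media were moved onto fresh Huh7.5.1 cells (part 2) and infected for 48 h. Cells were stained with anti-core 6G7 mAb, an Alexa Fluor 488 secondary and Hoechst, then imaged. Core-positive cell percentages were normalized to DMSO and plotted as concentration-response curves.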

[16] = tested on: assembly of the perinucleolar compartement; details: ref AID 2427; cited from earlier work
[17] = tested on: DNA polymerase ETA; details: ref AID 588591; cited from earlier work
[18] = tested on: HCVsc; test: HCV single-cycle infection assay; type: cell-based, Hepatitis C virus; details: significant = more than 50% decrease
In short: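 Single-round defective HCV particles were made by replicon trans-packaging. These particles infect and replicate but cannot assemble new virions. Luciferase signal was read 48 h after compound treatment, with cyclosporin A as positive control.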

[19] = tested on: HCVpp-1a; type: cell-based, Hepatitis C virus

Cc1oc(-c2ccc(Cl)cc2)nc1CN1CCC(C(=O)NCCCN2CCCC2=O)CC1 [MLS000878431-01]
pEC50 [1]: 4.65

CCCCCn1c(=O)[nH]c2cc(C(=O)NCCCN3CCC(C)CC3)ccc2c1=O [MLS000876570-01]
pEC50 [1]: 5.35 | Permeability [2]: < 30.9 ×10⁻⁶ cm/s | Solubility [3]: > 59.0 µg/mL | Microsomal t1/2 [4]: > 30.0 m | half-life (t1/2) in rat microsomes [4]: greater than 30 min | Life cycle stage [5]: Entry

CC1CCCCN1CCCNC(=O)c1ccc2c(=O)n(CCc3ccccc3)c(=O)[nH]c2c1 (centres unmarked) [MLS000519917-01]
pEC50 [1]: 5.40

Cc1ccccc1-c1nc(CN2CCC(C(=O)NCCCN3CC(C)CC(C)C3)CC2)c(C)o1 (centres unmarked) [MLS000877128-01]
pEC50 [1]: 5.90 | Permeability [2]: 489.1 ×10⁻⁶ cm/s | Solubility [3]: 53.9 µg/mL (≈ 115 µM) | Life cycle stage [5]: Entry

Cc1ccccc1-c1nc(CN2CCC(C(=O)NCCCN3CCCC3)CC2)c(C)o1 [MLS000095192-01]
pEC50 [1]: 4.85

CCCCCn1c(=O)[nH]c2cc(C(=O)NCCN3CCCCC3C)ccc2c1=O (centres unmarked) [MLS000948325-01]
pEC50 [1]: 4.65

CC1CCN(CCCNC(=O)c2ccc3c(=O)n(CCc4ccccc4)c(=O)[nH]c3c2)CC1 [MLS000519916-01]
pEC50 [1]: 5.05

Cc1ccccc1-c1nc(CN2CCC(C(=O)NCC3CCCO3)CC2)c(C)o1 (centres unmarked) [MLS000095190-01]
pEC50 [1]: < 4.00

Cc1ccccc1-c1nc(CN2CCC(C(=O)NCCN3CCOCC3)CC2)c(C)o1 [MLS000913230-01]
pEC50 [1]: < 4.00

Cc1oc(-c2ccc(Cl)cc2)nc1CN1CCCC(C(=O)NCCCN2CCCC2=O)C1 (centres unmarked) [MLS000117605-01]
pEC50 [1]: 4.95

CCN1CCN(c2ccc(NC(=O)c3cccc(OCc4ccccc4)c3)cc2)CC1 [B5]
activity against D1 dopamine receptor [6]: showed activities | activity against human M1 muscarinic receptor [7]: showed activities

COc1ccc(CN2CCC(N(CCc3ccccc3)Cc3ccccc3)CC2)c(OC)c1.O=C(O)C(=O)O [MLS000662842-01]
Solubility [3]: 49.3 µg/mL | Microsomal t1/2 [4]: 2.3 m | half-life (t1/2) in rat microsomes [4]: 2.3 min | Life cycle stage [5]: Assembly/secretion

CCCCCn1c(=O)[nH]c2cc(C(=O)NC3CCN(Cc4ccccc4)CC3)ccc2c1=O [MLS000519908-01]
pEC50 [1]: < 4.00

Cc1c(NC(=O)c2cc3c(s2)-c2ccccc2OC3)cccc1[N+](=O)[O-] [D5]
inhibitory activity against human TDP1 ([8]; PubChem / in-house qHTS cross-activity, AID not given): showed inhibitory activities | inhibition of HIV [9]: inhibitor | inhibition of RSV [10]: inhibitor | inhibitory activity against ELG1-dependent DNA repair [11]: showed inhibitory activities

CCNC(=S)/N=C(\N)Nc1nc(C)c2cc(C)ccc2n1 [D4]
targeting pos-1 binding to mex-3-RNA [12]: targets | modulation of miRNAs [13]: potent modulators | activation of 5′UTR stem-loop driven prion protein mRNA translation [14]: activators

COc1ccc(CCNC(=O)c2cc3c(=O)n4ccccc4nc3n(CCCN3CCOCC3)c2=N)cc1 [MLS001139388-01]
Life cycle stage [5]: entry inhibitors

COC(=O)C1=C(c2ccc(-c3ccccc3)c(F)c2)C[C@@H]2CC[C@H]1N2C(=O)NCc1cccc2ccccc12 [D1]
inhibitory activity of human tyrosyl-DNA phosphodiesterase 1 [8]: showed inhibitory activity

O=C(NCCCN1CCCCC1)c1ccc2c(=O)n(CCc3ccccc3)c(=O)[nH]c2c1 [MLS000086784-01]
pEC50 [1]: 5.20

N#C/C(=C\Nc1ccc2cn[nH]c2c1)c1nc(-c2ccccc2)cs1 [D2]
inhibitory activity of human tyrosyl-DNA phosphodiesterase 1 [8]: showed inhibitory activity

Cc1cc(SCC(=O)c2ccccc2)n2ncc(-c3ccccc3)c2n1 [MLS000763045-01]
higher potency at part-2 compared to part-1 [15]: 10–50 fold

COc1ccc(CCNC(=O)c2cc3c(=O)n4ccccc4nc3n(C3CCCCC3)c2=N)cc1 [MLS001139315-01]
Life cycle stage [5]: entry inhibitors

Cn1c(=O)c2c(nc(SCC(=O)NCc3ccc4c(c3)OCO4)n2Cc2ccc(Cl)cc2)n(C)c1=O [D3]
inhibition of assembly of the perinucleolar compartement [16]: inhibited the assembly | inhibition of DNA polymerase ETA [17]: inhibitor

CCCCCn1c(=O)[nH]c2cc(C(=O)NCCCN3CCCCC3CC)ccc2c1=O (centres unmarked) [MLS000948303-01]
pEC50 [1]: 5.15

O=C(Nc1ccc(S(=O)(=O)Nc2ccccc2)cc1)c1ccc(CN2CCOCC2)cc1 [MLS000714550]
inhibition of HCV core-positive cells, part-1 versus part-2 ([15]; compounds 1:3 dilutions from 30 μM, 48 h per part): decreased similarly in both parts

N=c1c(C(=O)NCc2ccc3c(c2)OCO3)cc2c(=O)n3ccccc3nc2n1Cc1cccnc1 [MLS000040412-01]
inhibition in HCVsc assay [18]: significant inhibition | Life cycle stage [5]: entry inhibitors | inhibition in HCVpp assay [19]: less than 50%

CC(NC(=O)c1cc2c(=O)n3ccccc3nc2n(CC2CCCO2)c1=N)c1ccccc1 (centres unmarked) [MLS001217747-01]
inhibition in HCVsc assay [18]: significant inhibition | Life cycle stage [5]: entry inhibitors

Cc1ccc(C)c2nc(SCC(=O)N3CCCc4ccccc43)c(C#N)cc12 [D7]
higher potency at part-2 compared to part-1 [15]: 10–50 fold

CCOC(=O)c1cc2c(=O)n3ccccc3nc2n(CCCOC)c1=NC(=O)C(C)(C)C [MLS000879011-01]
Life cycle stage [5]: entry inhibitors

CCC1CCCCN1CCCNC(=O)C1CCN(Cc2nc(-c3ccc(Cl)cc3)oc2C)CC1 (centres unmarked) [MLS000913279-01]
pEC50 [1]: 5.85

Cc1ccccc1-c1nc(CN2CCC(C(=O)NCCC3=CCCCC3)CC2)c(C)o1 [MLS000095191-01]
pEC50 [1]: 5.20

CCC1CCCCN1CCCNC(=O)c1ccc2c(=O)n(CCOC)c(=O)[nH]c2c1 (centres unmarked) [MLS000948314-01]
pEC50 [1]: < 4.00

CCN1CCN(CCCOc2ccc(-c3ccccc3)cc2)CC1 [MLS000049859-01]
Permeability [2]: >2183.0 ×10⁻⁶ cm/s | Solubility [3]: > 48.0 µg/mL | Microsomal t1/2 [4]: 7.9 m | half-life (t1/2) in rat microsomes [4]: 7.9 min | Life cycle stage [5]: Entry

Cc1ccccc1-c1nc(CN2CCC(C(=O)NCc3cccnc3)CC2)c(C)o1 [MLS000095186-01]
pEC50 [1]: 5.30

CCCCCn1c(=O)[nH]c2cc(C(=O)NCCCN3CCCCC3)ccc2c1=O [MLS000086763-01]
pEC50 [1]: 5.00

— publication PMC4684727 (Antiviral research, 2015)
